Bioassay records (PubChem BioAssay)
HKDC1 inhibitor – HKDC1 (human) hexokinase inhibition; Q2TB90; recombinant HKDC1, G6PDH/diaphorase resazurin coupled fluorescence; inhibition, % at 20 µM; 340,000 tested, 0.16% active;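 active = inhibition above about 35% when tested at 20 µM, limit read from the data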;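 note: plate controls were DMSO wells with enzyme for no effect and DMSO wells lacking enzyme for full effect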
Target sequence (Q2TB90 whole entry, looked up): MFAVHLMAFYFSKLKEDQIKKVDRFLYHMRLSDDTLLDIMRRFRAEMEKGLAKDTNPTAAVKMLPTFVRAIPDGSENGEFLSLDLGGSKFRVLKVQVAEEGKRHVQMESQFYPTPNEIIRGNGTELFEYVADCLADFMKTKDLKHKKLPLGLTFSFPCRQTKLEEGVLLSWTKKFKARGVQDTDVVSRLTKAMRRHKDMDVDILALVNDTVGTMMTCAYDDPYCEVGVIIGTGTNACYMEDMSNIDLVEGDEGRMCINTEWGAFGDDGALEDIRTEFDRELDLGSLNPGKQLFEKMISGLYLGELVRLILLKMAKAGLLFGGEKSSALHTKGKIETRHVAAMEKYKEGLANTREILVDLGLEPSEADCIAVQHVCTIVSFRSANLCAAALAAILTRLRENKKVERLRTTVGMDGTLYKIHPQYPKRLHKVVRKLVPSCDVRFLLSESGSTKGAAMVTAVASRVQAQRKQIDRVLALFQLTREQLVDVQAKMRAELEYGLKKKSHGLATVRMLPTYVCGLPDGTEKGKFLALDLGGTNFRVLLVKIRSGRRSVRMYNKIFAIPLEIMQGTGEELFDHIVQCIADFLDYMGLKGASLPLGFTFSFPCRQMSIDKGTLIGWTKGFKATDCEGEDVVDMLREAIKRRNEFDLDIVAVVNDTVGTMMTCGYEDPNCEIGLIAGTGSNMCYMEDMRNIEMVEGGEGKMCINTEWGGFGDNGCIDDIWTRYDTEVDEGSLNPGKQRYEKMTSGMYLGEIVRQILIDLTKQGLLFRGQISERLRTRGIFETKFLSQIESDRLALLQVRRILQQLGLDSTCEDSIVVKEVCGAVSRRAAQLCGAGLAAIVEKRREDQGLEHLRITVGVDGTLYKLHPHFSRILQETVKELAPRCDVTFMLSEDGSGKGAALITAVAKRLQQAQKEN
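Incubation: 90 min at room temperature in dark / Material: recombinant HKDC1 (HK5) hexokinase enzyme, produced in-house / Quantity: enzyme 5 µg/mL final / Compound: one dose of 20 µM, 1% DMSO / Reagent: glucose and ATP substrates / Buffer or medium: Tris pH 8.0 buffer with MgCl2, Tween-20, BSA, BME / Technique: resorufin fluorescence at 613 nm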
APOBEC3A inh – blocks human APOBEC3A ssDNA deamination | P31941 | recombinant A3A, FAM/TAMRA ssDNA deamination fluorescence | inhibition, % at 20 µM | 330,000 tested, 0.41% active;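 active = at least 40% inhibition at 20 µM here, with at most 30% in a related deaminase screen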;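 note: plate controls were A3A with DMSO for no effect and wells lacking A3A enzyme for full effect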
A3G deaminase – inhibitors of human APOBEC3G DNA deaminase | recombinant A3G, ssDNA deamination FAM/TAMRA fluorescence | Q9HC16 | 330,000 tested, 0.28% active | inhibition, % at 20 µM;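 active = inhibition of at least 40% at 20 µM, with no more than 30% in the related APOBEC3A deaminase screen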;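 note: plate controls were DMSO wells with A3G for no effect and wells lacking A3G enzyme for full effect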
PfG6PD inh – PfG6PD (Plasmodium falciparum) enzyme inhibition; AID 504690; 350,000 tested, 0.78% active; inhibition, % at 20 µM; PfGluPho enzyme, NADPH resazurin-diaphorase fluorescence;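 active = inhibition reaching at least a set limit at 20 µM in the primary screen, cut at about 59% in these data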;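 note: 0% = DMSO wells with substrate and 100% = DMSO wells lacking glucose-6-phosphate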
iPSC survival up – enhancers of human iPSC single-cell survival | hiPSC single-cell survival, ATPlite luminescence; 100% = ROCK inhibitor wells, 0% = DMSO | survival enhancement, % at 20 µM | 360,000 tested, 0.044% active | AID 602274; in the data active = survival enhancement above about 18%;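 note: cells exposed to compounds for 16 hours before the ATP read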
APOBEC3A confirm – APOBEC3A (human) deaminase inhibition, confirmed; inhibition, % at 20 µM; shares compounds with APOBEC3A inh; 1,400 tested, 63% active; AID 493151; recombinant A3A, ssDNA deaminase UDG fluorescence assay;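 active = inhibition reaching a set limit, 80% of the first screen's cutoff, at 20 µM in any replicate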;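 note: plate controls were DMSO wells with A3A for no effect and wells lacking A3A enzyme for full effect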
UDG ctr A3A – counter-screen for APOBEC3A inhibitors: UDG; 1,000 tested, under 10 active; inhibition, % at 20 µM; UDG counterscreen, FAM/TAMRA uracil oligo fluorescence; shares compounds with APOBEC3A inh; call rule not given here
* marks the source's active call; other numbers are inactive results; x = no result shown; ! = repeats disagree. Only some compounds are listed: those with a hit (about 1.4% of all), similar ones and a draw of the others.

SMILES	HKDC1 inhibitor	APOBEC3A inh	A3G deaminase	PfG6PD inh	iPSC survival up	APOBEC3A confirm	UDG ctr A3A
Cc1ccc(Nc2ccccc2)cc1	-2	-2	-3	-3	-2	x	x
O=C(Cn1c2[n+](c3ccc(C(F)(F)F)cc31)CCCCC2)c1cccc([N+](=O)[O-])c1	-10	-3	-4	-3	-2	x	x
COc1ccc(CCCC(=O)NCCc2ccccc2)c(C)c1	-5	41*	6	-1	0	12	x
Cc1cccc(NC(=O)CSCC(=O)Nc2cc(S(=O)(=O)N3CCOCC3)ccc2N2CCCC2)c1	-2	96*	-8	3	0	3	-3
O=C(Nc1nnc(SCc2c(Cl)cccc2Cl)s1)C1CC(=O)N(c2ccc3c(c2)OCCO3)C1 (stereo not drawn)	6	64*	21	-32	1	23	x
O=C(NC1CCCCC1)C(c1ccncc1)N(C(=O)c1csnn1)c1ccc(F)cc1 (stereo not drawn)	-6	-2	-12	-16	0	x	x
C#CCSc1nc(Cc2ccc(Cl)cc2)nc2ccccc12	-10	48*	-2	-15	3	-5	-2
Cc1cc(C)n2nc(SCC#N)nc2n1	-6	97*	4	7	0	-1	x
CCCC(=O)N1CCCC1(C)C(=O)Nc1ccc(-n2cncn2)cc1 (stereo not drawn)	x	x	x	x	4	x	x
N#C/C(=C\c1ccc(Cl)cc1)c1nc(-c2ccco2)cs1	-8	41*	14	1	-1	28	x
CN(C)c1ccc(NC(=O)C(=O)C2C(=O)Nc3ccccc32)cc1 (stereo not drawn)	-1	0	-1	-23	0	x	x
CC(On1c(-c2ccccc2)nc2ccc(Cl)cc21)C(=O)O (stereo not drawn)	-6	1	0	-1	3	x	x
N#CCS(=O)(=O)c1ccccc1	-4	-1	1	-3	0	x	x
Cc1ccc(-c2c(C(=O)N/N=C/c3ccoc3)nnn2-c2nonc2N)cc1	-2	0	0	28	0	x	x
Cc1nc(SCC(=O)NCC2CCCO2)[nH]c(=O)c1C (stereo not drawn)	-1	-4	-13	14	0	x	x
Cc1cccc(NC(=O)CNC(=O)Cn2ncc(Cl)c(Cl)c2=O)c1C	6	49*	20	-5	-6	38*	2
CCN1C(=NCc2ccc(OC)cc2)N[C@@H](c2ccccc2)[C@H](C(=O)OC)[C@H]1C	-2	41*	8	3	1	56*	-2
Oc1[nH]c(=S)sc1/C=C1\C(c2ccccc2)=Nc2ccccc21	17	x	x	-14	-1	x	x
O=c1oc(/C=C/c2ccc([N+](=O)[O-])s2)nc2ccccc12	14	43*	4	14	-1	33*	x
COCCn1c(C)cc(C(=O)COC(=O)c2cc3c(s2)CCC3)c1C	5	43*	18	10	-2	27*	-3
CN(CC(=O)Nc1c(Cl)cccc1Cl)C(=O)c1cccc(-n2cccc2)c1	6	71*	18	6	0	53*	-2
COC(=O)\C(C(C)=O)=C(/C=C/C=C/N(C)C)N(C)C	-7	47*	14	16	-1	35*	x
CCOC(=O)c1csc(NC(=O)C2=COCCO2)n1	1	0	-4	-1	0	x	x
O=C(NC1CCCc2ccccc21)c1cc(Cl)ccn1 (stereo not drawn)	9	62*	12	-6	0	30	x
CCOC(=O)c1cnc(-c2ccccc2)[nH]c1=O	-3	3	-3	35	1	x	x
SMILES	HKDC1 inhibitor	APOBEC3A inh	A3G deaminase	PfG6PD inh	iPSC survival up	APOBEC3A confirm	UDG ctr A3A
C/C(CCc1ccccc1)=N\NC(=O)c1ccccc1[N+](=O)[O-]	-3	0	-5	0	-1	x	x
COc1cc(CNn2c(C)n[nH]c2=S)cc(Cl)c1OCc1ccc(F)cc1	10	-8	-5	46	3	x	x
COc1ccc(N=Cc2c(O)ccc3ccccc23)cc1	17	-3	7	31	-2	x	x
O=C(Nc1ccc(Cl)cc1)c1ccc2c(=O)n3c(nc2c1)CCCCC3	1	52*	11	5	0	-4	x
CCCCC[C@@H](C)N1C[C@H](COCc2ccccc2)Oc2cc(N3CCC[C@H]3CO)ccc2S1(=O)=O	x	x	x	x	0	x	x
O=C(Nc1cccc(Cl)c1)NC1CC2CCC(C1)N2Cc1cccs1 (stereo not drawn)	12	2	7	-8	-4	x	x
O=C(Cn1cncn1)c1ccccc1Br	-1	2	-2	5	0	x	x
Cc1cc(Cl)ccc1OCC(=O)N[C@@H](Cc1ccccc1)c1nc2ccccc2[nH]1	5	42*	15	-4	-2	24	x
CCCc1n(CC(O)COC2CCCCC2)c2ccccc2[n+]1C (stereo not drawn)	-4	56*	13	4	-1	76*	1
c1ccc2[nH]c(-c3ccnc4ccccc34)nc2c1	-6	98*!	-1	6	-3	10	x
CCOC(=O)C1CCN(C(=O)Cc2cccc3ccccc23)CC1	5	40*	6	-9	0	58*	1
Cc1ccc(S(=O)(=O)N2CCN(C(=O)COC(=O)CCOc3cc(C)ccc3C)CC2)c(C)c1	6	x	x	0	0	x	x
Cc1ccc(NC(=O)c2cc([N+](=O)[O-])ccc2N2CCOCC2)cc1S(=O)(=O)N1CCOCC1	-4	42*	5	11	0	2	x
COCCN(Cc1ccc(F)cc1)C(=O)c1cc2ccccc2oc1=O	-3	-5	-4	-3	0	x	x
Cc1ccccc1/C=C/c1cc[n+](C)cc1	2	59*	19	11	1	73*	-3
O=C1N=C(N2CCCC2C(=O)O)S/C1=C\c1ccco1 (stereo not drawn)	-6	44*	11	-1	1	19*	3
CNC(=O)CSc1nc2nc(C)cc(C)n2n1	-1	-3	-5	-19	4	x	x
C[N+](C)(C)CCCCCCC(=O)/C=N/O	-13	61*	15	-4	-1	67*	5
Cc1nc2ccc(NC(=O)C3COc4ccccc4O3)cc2s1 (stereo not drawn)	-1	49*	16	25	0	60*	2
COc1ccc(-c2ccc(C(=O)NCc3ccncc3)c3occc23)c(C)c1	x	x	x	x	3	x	x
